Sampled rows, rich in hits. Any-hit rate of the full collection: about 2.2%.
DNMT1 block = human DNMT1 methyltransferase inhibitors, primary screen, biochemical, molecular beacon, fluorescence, HinP1I cleavage, uHTS | DNA (cytosine-5)-methyltransferase 1 (Homo sapiens), P26358 | inhibition (reported as % activation of signal), % at 10 µM | 0.83% of 360,000 active | AID 588458, 2011; in the data active = inhibition above about 50%
SUMO1-SIM PPI = modulators of SUMO1 protein-protein interactions, primary screen, biochemical, uHTS; Small ubiquitin-related modifier 1 (Homo sapiens), P63165; SUMO1 binding to a labelled peptide, TR-FRET, 1 h; inhibition, % at 20 µM; 0.33% of 360,000 active; AID 602429, 2012; in the data active = inhibition above about 37%
Target sequence (P63165 whole entry, looked up): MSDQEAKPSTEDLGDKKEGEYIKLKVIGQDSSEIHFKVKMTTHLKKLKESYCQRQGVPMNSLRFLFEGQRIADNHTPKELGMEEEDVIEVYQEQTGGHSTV
STEP block = STEP phosphatase inhibitors, primary screen, biochemical, fluorescence intensity, uHTS; recombinant STEP, OMFP fluorogenic substrate; inhibition, % at 20 µM; 0.25% of 360,000 active;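 active = inhibition at 20 µM, scaled per plate between control wells, above about 37%, limit read from the data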
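Assay system: isolated STEP enzyme. Buffer or medium: pH 6.0 Bis-Tris with DTT and Tween 20. Also added: fluorogenic phosphatase substrate OMFP at 25 µM final. Dosing: 20 µM, 1% DMSO. Timing: 20 min reaction, room temperature, in the dark. Measured by: fluorescence intensity, excitation 480 nm, emission 540 nm. Evaluation: normalized % inhibition.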
Scp-1 inhibitor = Scp-1 phosphatase inhibitors, primary screen, biochemical, colorimetric, uHTS | Carboxy-terminal domain RNA polymerase II polypeptide A small phosphatase 1 (Homo … | Recombinant Scp1, phosphopeptide, malachite green phosphate absorbance | inhibition, % at 20 µM | 0.88% of 340,000 active;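 active = inhibition above about 50% at 20 µM, limit read from the data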
Target sequence (Q9GZU7 76-261 limits assumed): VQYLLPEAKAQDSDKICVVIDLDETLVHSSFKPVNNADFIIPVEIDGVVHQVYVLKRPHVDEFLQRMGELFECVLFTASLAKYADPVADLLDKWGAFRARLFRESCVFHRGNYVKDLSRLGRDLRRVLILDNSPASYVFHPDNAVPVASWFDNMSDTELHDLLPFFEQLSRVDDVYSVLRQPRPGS
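Test system – truncated SCP-1 phosphatase (76-261aa) · Reagent – Phosphorylated 17-residue peptide substrate · Incubation – 45 min room-temperature reaction, 5 min colour, 30 min stabiliser · Detection – colorimetric phosphate reagent with accelerator and stabiliser, absorbance at 630 nm · Measure – % inhibition at 20 µM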
GRK2 aptamer HTS = compounds blocking aptamer binding on GRK2 – biochemical, human GRK2, bead flow cytometry, HTS, primary screen. 0.59% of 330,000 active. inhibition of aptamer binding, % at 10 µM. Beta-adrenergic receptor kinase 1 (Homo sapiens), P25098. FAM-aptamer displacement from GRK2. AID 488847, 2010;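 active = inhibition of aptamer binding above 40%, roughly 3 SD of noise, on plates passing a quality check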;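 also: median bead fluorescence of bound FAM aptamer so fluorescent compounds give negative values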
LMPTP block = LMPTP phosphatase inhibitors, primary screen, biochemical, fluorescence intensity, uHTS; recombinant LMPTP-A, OMFP fluorogenic substrate; inhibition, % at 20 µM; 0.22% of 360,000 active;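 active = compounds that cut the enzyme signal by at least half of the control window in the single-dose screen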
Target sequence (P24666 whole entry, looked up): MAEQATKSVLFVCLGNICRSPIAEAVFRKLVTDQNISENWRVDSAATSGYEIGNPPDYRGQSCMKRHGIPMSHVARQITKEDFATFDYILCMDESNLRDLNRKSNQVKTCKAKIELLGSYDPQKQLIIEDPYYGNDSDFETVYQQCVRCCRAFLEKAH
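material = LMPTP-A | quantity = 0.625 nM enzyme | reagent = OMFP substrate, 400 µM final | buffer or medium = Bis-Tris pH 6.0, DTT, detergent | detection = endpoint fluorescence intensity from OMFP dephosphorylation | dosing = single 20 µM dose | read-out basis = % inhibition relative to no-enzyme and uninhibited control wells | control set = no-enzyme and uninhibited controls | timing = 50 min at room temperature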
DNMT1 confirm = DNMT1 methyltransferase inhibitor retest, confirmation, biochemical, molecular beacon, fluorescence, single concentration; shares compounds with DNMT1 block; DNMT1 molecular beacon HinP1I cleavage; inhibition, % at 10 µM; 8% of 2,300 active; AID 602385, 2012;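 active = average inhibition of at least 30% in the single-concentration confirmation test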
Beacon interf = beacon fluorescence artifact counter-screen | shares compounds with DNMT1 block | DNMT1 molecular beacon spectral interference counterscreen, fluorescence 485/520 | activation (fluorescence interference), % at 10 µM | 1% of 2,300 active;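 active = activation of at least 30% at 10 µM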;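 also: DNMT1 catalytic domain with a HinP1I cleavage step and a FAM/dabcyl DNA beacon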
STEP inh conf = STEP phosphatase inhibitor hit confirmation, biochemical, fluorescence intensity, single concentration | shares compounds with STEP block | recombinant STEP, OMFP fluorogenic substrate | inhibition, % at 20 µM | 32% of 520 active | AID 623866, 2012; call rule not given here
A number is an active result; – = inactive; · = no result shown.

SMILES	DNMT1 block	SUMO1-SIM PPI	STEP block	Scp-1 inhibitor	GRK2 aptamer HTS	LMPTP block	DNMT1 confirm	Beacon interf	others
COc1cccc(C(c2nnnn2C2CCCCC2)N2CCC3(CC2)C(=O)NCN3c2ccccc2)c1OC (configuration not stated)	–	–	–	·	·	–	·	·
CCN(CC)c1ccc(N=Cc2c(O)n(Cc3ccco3)c(=O)[nH]c2=O)cc1	–	–	–	–	–	–	·	·
CC(C)OCCCNC(=O)c1c(N)n(Cc2cccs2)c2nc3ccccc3nc12	–	–	–	–	–	–	·	·
CSCCC(c1nnnn1-c1c(C)cccc1C)N1CCC2(CC1)C(=O)NCN2c1ccccc1 (configuration not stated)	–	–	–	·	·	–	·	·
C[C@]12CC[C@@H](O)CC1=CCC1C2CC[C@@]2(C)C1CC[C@@H]2N (some centres not stated)	81	–	–	–	–	–	–	–
Cc1cc(/C=C2\C(=O)NC(=O)N(Cc3ccco3)C2=O)c(C)n1-c1ccc(O)cc1	73	–	–	–	–	–	–	–
Clc1ccc(-c2nc3ccc(Cl)cn3c2CN2CCOCC2)cc1	73	–	–	–	–	–	–	–
O=C(CN1CCN(C(=O)COc2cccc(F)c2)CC1)Nc1ccc(Cl)c(C(F)(F)F)c1	–	–	–	–	–	–	·	·
CC(=O)Nc1ccc(S(=O)(=O)N2Cc3ccccc3-n3nncc3C2)cc1	–	–	–	·	·	–	·	·
COc1ccc(Cn2c(N)c(C(=O)NCc3ccco3)c3nc4ccccc4nc32)cc1OC	87	36	–	–	–	–	–	–
CCOC(=O)[C@@H]1[C@H]2COc3ccc(Br)cc3[C@H]2N2C(=O)N(c3cccc(C)c3)C(=O)[C@]12C	–	–	–	–	–	–	·	·
COCCOC(=O)c1c(N)n(Cc2ccco2)c2nc3ccccc3nc12	66	49	–	–	–	–	–	–
CCC(c1nnnn1-c1ccc(OC)cc1)N1CCC2(CC1)C(=O)NCN2c1ccccc1 (configuration not stated)	–	–	–	·	·	–	·	·
O=P(/C=C1\OCc2ccccc21)(Oc1ccccc1)Oc1ccccc1	·	–	·	·	·	–	·	·
O=C(O)Cn1cc(/C=C2\C(=O)NC(=O)N(c3ccc(Cl)cc3)C2=O)c2ccccc21	67	–	–	–	–	–	–	–
CN1CCc2nc(SCc3cccc(Br)c3)c(C#N)cc2C1	70	–	–	–	–	–	–	–
CCN(C(=O)COC(=O)Cc1ccccc1)c1c(N)n(Cc2ccccc2)c(=O)[nH]c1=O	86	–	–	–	–	–	–	–
O=C(CCc1nc(-c2ccccc2F)no1)N1CCC2(CC1)OCCO2	58	–	–	–	–	–	–	–
C[C@]12CCC(OC(=O)CCC(=O)O)CC1=CCC1C2CC[C@]2(C)C(=O)CCC12 (some centres not stated)	91	–	–	–	–	–	–	–
O=C1NC(=O)N(c2ccccc2)C(=O)/C1=C/C=C/c1ccco1	65	–	–	–	–	–	–	–
Cc1cc(/C=C2\C(=O)NC(=O)N(Cc3ccco3)C2=O)c(C)n1-c1ccc(C(=O)O)cc1	86	–	–	61	–	–	–	–
COC(=O)c1c(N)n(Cc2ccc(OC)cc2)c2nc3ccccc3nc12	70	–	–	–	–	–	–	–
Nc1c(C(=O)OCC2CCCO2)c2nc3ccccc3nc2n1Cc1cccs1 (configuration not stated)	73	–	–	–	–	–	–	–
Cc1ccsc1/C=C1\C(=O)NC(=S)N(C)C1=O	–	–	–	–	–	–	·	·
O=C1NC(=S)N(C2CC2)C(=O)/C1=C/c1ccc2c(c1)CCN2CCCCl	87	–	–	–	–	–	–	–
SMILES	DNMT1 block	SUMO1-SIM PPI	STEP block	Scp-1 inhibitor	GRK2 aptamer HTS	LMPTP block	DNMT1 confirm	Beacon interf	others
O=c1[nH]c2ccccc2n1C1CCN(C(c2cc3ccccc3o2)c2nnnn2-c2ccc3c(c2)OCCO3)CC1 (configuration not stated)	–	–	–	·	·	–	·	·
CCN1C(=O)/C(=C/c2ccc3c(c2)CCN3CCCCl)C(=O)NC1=S	102	–	–	–	–	–	–	–
O=C(NCC1=C(c2cccc3ccccc23)C[C@@H]2CC[C@H]1N2Cc1ccco1)c1ccc([N+](=O)[O-])cc1	–	–	–	·	·	–	·	·
CC(N)Cc1c[nH]c2ccc(OCc3cccs3)cc12 (configuration not stated)	–	–	–	–	–	–	·	·
C[C@]12CC[C@H](N)CC1=CCC1C2CC[C@@]2(C)C1CC[C@@H]2O (some centres not stated)	–	–	–	–	–	–	·	·
CN(Cc1cccc(-c2ccncc2)c1)C(=O)Oc1ccccc1Cc1ccccc1	·	–	·	·	·	–	·	·
Fc1cccc(C2NCCc3[nH]cnc32)c1 (configuration not stated)	–	–	–	–	–	–	·	·
O=C1CC(N2CCC(n3c(=O)[nH]c4ccccc43)CC2)C(=O)N1c1ccc(F)cc1 (configuration not stated)	61	–	–	–	–	–	–	–
C[C@]12CC[C@H](OC(=O)CCC(=O)O)CC1=CCC1C2CC[C@@]2(C)C1CC[C@@H]2OC(=O)CCC(=O)O (some centres not stated)	–	–	–	–	–	–	·	·
COC12c3ccccc3-c3ccccc3C1C(C(=O)O)C2C(=O)O (configuration not stated)	–	–	–	·	·	–	·	·
O=C1CC=C2C3CC4N(CCC45c4ccccc4N1C25)CC3=CCO (configuration not stated)	–	–	–	–	·	–	·	·
COC(=O)C1=C(c2ccc(S(C)(=O)=O)cc2)C[C@@H]2CC[C@H]1N2C(=O)N1CCOCC1	67	–	–	–	–	–	–	–
CN(C)c1ccc2c(c1)N=C(c1ccco1)OP2(=S)N1CCOCC1 (configuration not stated)	–	–	36	–	–	–	·	·	STEP inh conf=–
COc1cc(CN2CCNCC2)cc(OC)c1OC	–	–	–	–	–	–	·	·
CCOC(=O)[C@]12Cc3c(cc(OC)c(OC)c3OC)[C@H]1N(C1CCCCC1)C(=O)c1ccccc12	·	–	·	·	·	–	·	·
C=CCn1c(O)c(/C=N/N2CCCCC2c2cccnc2)c(=O)[nH]c1=S (configuration not stated)	–	–	42	–	–	–	·	·	STEP inh conf=–
